ChEMBL document CHEMBL1139884, “Structure-based design, synthesis, and A-site rRNA cocrystal complexes of functionally novel aminoglycoside antibiotics: C2" ether analogues of paromomycin” (2007)
Converted amounts (≈) assume the structure as drawn.

Legend:
Staphylococcus aureus = assay: Antimicrobial activity against Staphylococcus aureus ATCC 13709 after 20 to 24 hrs; format: functional
Outline: (§1)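 Broth microdilution in duplicate; compound in 2.5% DMSO in water, overnight culture added to a final inoculum of about 10^2-10^3 CFU/well. Growth read as A595 after 20-24 h at 37°C, relative to a no-compound well. MIC reported as a range: complete inhibition at the higher concentration, viable cells at the lower. Ampicillin and tetracycline are the positive controls.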

Escherichia coli = assay: Antimicrobial activity against Escherichia coli ATCC 25922 after 20 to 24 hrs; format: functional; outline: as §1

| Structure (SMILES) | MIC (Staphylococcus aureus) | MIC (Escherichia coli) |
| --- | --- | --- |
| NC[C@@H]1O[C@H](O[C@H]2[C@@H](OCCNc3ccccc3)[C@H](O[C@@H]3[C@@H](O)[C@H](N)C[C@H](N)[C@H]3O[C@H]3O[C@H](CO)[C@@H](O)[C@H](O)[C@H]3N)O[C@@H]2CO)[C@H](N)[C@@H](O)[C@@H]1O | 6 µg/mL (≈ 8.17 µM) | 50 µg/mL (≈ 68 µM) |
| CN(C)CCO[C@H]1[C@H](O[C@@H]2[C@@H](O)[C@H](N)C[C@H](N)[C@H]2O[C@H]2O[C@H](CO)[C@@H](O)[C@H](O)[C@H]2N)O[C@H](CO)[C@H]1O[C@H]1O[C@@H](CN)[C@@H](O)[C@H](O)[C@H]1N | 6 µg/mL (≈ 8.74 µM) | 12 µg/mL (≈ 17.5 µM) |
| NC[C@@H]1O[C@H](O[C@H]2[C@@H](OCCCCCc3ccccc3)[C@H](O[C@@H]3[C@@H](O)[C@H](N)C[C@H](N)[C@H]3O[C@H]3O[C@H](CO)[C@@H](O)[C@H](O)[C@H]3N)O[C@@H]2CO)[C@H](N)[C@@H](O)[C@@H]1O | 3 µg/mL (≈ 3.94 µM) | 10 µg/mL (≈ 13.1 µM) |
| COc1cc(CCNCCO[C@H]2[C@H](O[C@@H]3[C@@H](O)[C@H](N)C[C@H](N)[C@H]3O[C@H]3O[C@H](CO)[C@@H](O)[C@H](O)[C@H]3N)O[C@H](CO)[C@H]2O[C@H]2O[C@@H](CN)[C@@H](O)[C@H](O)[C@H]2N)cc(OC)c1 | 5 µg/mL (≈ 6.08 µM) | 10 µg/mL (≈ 12.2 µM) |
| NC[C@@H]1O[C@H](O[C@H]2[C@@H](OCCCc3ccccc3)[C@H](O[C@@H]3[C@@H](O)[C@H](N)C[C@H](N)[C@H]3O[C@H]3O[C@H](CO)[C@@H](O)[C@H](O)[C@H]3N)O[C@@H]2CO)[C@H](N)[C@@H](O)[C@@H]1O | 3 µg/mL (≈ 4.09 µM) | 20 µg/mL (≈ 27.3 µM) |
| NCCCNCCO[C@H]1[C@H](O[C@@H]2[C@@H](O)[C@H](N)C[C@H](N)[C@H]2O[C@H]2O[C@H](CO)[C@@H](O)[C@H](O)[C@H]2N)O[C@H](CO)[C@H]1O[C@H]1O[C@@H](CN)[C@@H](O)[C@H](O)[C@H]1N | 3 µg/mL (≈ 4.19 µM) | 25 µg/mL (≈ 34.9 µM) |
| N[C@H]1[C@@H](O[C@H]2[C@H](O[C@@H]3O[C@H](CO)[C@@H](O)[C@H]3OCCNCCc3ccccc3)[C@@H](O)[C@H](N)C[C@@H]2N)O[C@H](CO)[C@@H](O)[C@@H]1O | 12 µg/mL (≈ 19.9 µM) | > 100 µg/mL |
| NC[C@@H]1O[C@H](O[C@H]2[C@@H](OCCNCC3CCCNC3)[C@H](O[C@@H]3[C@@H](O)[C@H](N)C[C@H](N)[C@H]3O[C@H]3O[C@H](CO)[C@@H](O)[C@H](O)[C@H]3N)O[C@@H]2CO)[C@H](N)[C@@H](O)[C@@H]1O (stereo not given in full) | 3 µg/mL (≈ 3.97 µM) | 1.5 µg/mL (≈ 1.98 µM) |
| N[C@H]1[C@@H](O[C@H]2[C@H](O[C@@H]3O[C@H](CO)[C@@H](O)[C@H]3O)[C@@H](O)[C@H](N)C[C@@H]2N)O[C@H](CO)[C@@H](O)[C@@H]1O | > 100 µg/mL | > 100 µg/mL |
| NC[C@@H]1O[C@H](O[C@H]2[C@@H](OCC(O)c3ccccc3)[C@H](O[C@@H]3[C@@H](O)[C@H](N)C[C@H](N)[C@H]3O[C@H]3O[C@H](CO)[C@@H](O)[C@H](O)[C@H]3N)O[C@@H]2CO)[C@H](N)[C@@H](O)[C@@H]1O (stereo not given in full) | 3 µg/mL (≈ 4.08 µM) | 25 µg/mL (≈ 34 µM) |
| NC[C@@H]1O[C@H](O[C@H]2[C@@H](OCCNCCC3CC4CCC3C4)[C@H](O[C@@H]3[C@@H](O)[C@H](N)C[C@H](N)[C@H]3O[C@H]3O[C@H](CO)[C@@H](O)[C@H](O)[C@H]3N)O[C@@H]2CO)[C@H](N)[C@@H](O)[C@@H]1O (stereo not given in full) | 5 µg/mL (≈ 6.4 µM) | > 10 µg/mL |
| NC[C@@H]1O[C@H](O[C@H]2[C@@H](OCCNC3CCNCC3)[C@H](O[C@H]3C(O[C@H]4O[C@H](CO)[C@@H](O)[C@H](O)[C@H]4N)[C@@H](N)C[C@@H](N)[C@@H]3O)O[C@@H]2CO)[C@H](N)[C@@H](O)[C@@H]1O (stereo not given in full) | 2 µg/mL (≈ 2.7 µM) | 25 µg/mL (≈ 33.7 µM) |
| NC[C@@H]1O[C@H](O[C@H]2[C@@H](OCCc3ccccc3)[C@H](O[C@@H]3[C@@H](O)[C@H](N)C[C@H](N)[C@H]3O[C@H]3O[C@H](CO)[C@@H](O)[C@H](O)[C@H]3N)O[C@@H]2CO)[C@H](N)[C@@H](O)[C@@H]1O | 6 µg/mL (≈ 8.34 µM) | > 50 µg/mL |
| NC[C@@H]1O[C@H](O[C@H]2[C@@H](OCCNCc3ccccc3)[C@H](O[C@@H]3[C@@H](O)[C@H](N)C[C@H](N)[C@H]3O[C@H]3O[C@H](CO)[C@@H](O)[C@H](O)[C@H]3N)O[C@@H]2CO)[C@H](N)[C@@H](O)[C@@H]1O | 3 µg/mL (≈ 4.01 µM) | 3 µg/mL (≈ 4.01 µM) |
| NCCNCCO[C@H]1[C@H](O[C@@H]2[C@@H](O)[C@H](N)C[C@H](N)[C@H]2O[C@H]2O[C@H](CO)[C@@H](O)[C@H](O)[C@H]2N)O[C@H](CO)[C@H]1O[C@H]1O[C@@H](CN)[C@@H](O)[C@H](O)[C@H]1N | 2 µg/mL (≈ 2.85 µM) | 6 µg/mL (≈ 8.55 µM) |

Next, values leading:

| MIC (Staphylococcus aureus) | MIC (Escherichia coli) | Structure (SMILES) |
| --- | --- | --- |
| 0.3 µg/mL (≈ 0.392 µM) | 3 µg/mL (≈ 3.92 µM) | NC[C@@H]1O[C@H](O[C@H]2[C@@H](OCCNCc3ccc(N)nc3)[C@H](O[C@@H]3[C@@H](O)[C@H](N)C[C@H](N)[C@H]3O[C@H]3O[C@H](CO)[C@@H](O)[C@H](O)[C@H]3N)O[C@@H]2CO)[C@H](N)[C@@H](O)[C@@H]1O |
| 2 µg/mL (≈ 2.66 µM) | 12 µg/mL (≈ 16 µM) | NC[C@@H]1O[C@H](O[C@H]2[C@@H](OCCNc3cccc(O)c3)[C@H](O[C@@H]3[C@@H](O)[C@H](N)C[C@H](N)[C@H]3O[C@H]3O[C@H](CO)[C@@H](O)[C@H](O)[C@H]3N)O[C@@H]2CO)[C@H](N)[C@@H](O)[C@@H]1O |
| < 0.6 µg/mL | 5 µg/mL (≈ 6.31 µM) | COc1ccc(CCNCCO[C@H]2[C@H](O[C@@H]3[C@@H](O)[C@H](N)C[C@H](N)[C@H]3O[C@H]3O[C@H](CO)[C@@H](O)[C@H](O)[C@H]3N)O[C@H](CO)[C@H]2O[C@H]2O[C@@H](CN)[C@@H](O)[C@H](O)[C@H]2N)cc1 |
| 0.6 µg/mL (≈ 0.681 µM) | 10 µg/mL (≈ 11.4 µM) | NC[C@@H]1O[C@H](O[C@H]2[C@@H](OCCN(CCCc3ccccc3)CCc3ccccc3)[C@H](O[C@H]3C(O[C@H]4O[C@H](CO)[C@@H](O)[C@H](O)[C@H]4N)[C@@H](N)C[C@@H](N)[C@@H]3O)O[C@@H]2CO)[C@H](N)[C@@H](O)[C@@H]1O (stereo not given in full) |
| 1 µg/mL (≈ 1.24 µM) | 20 µg/mL (≈ 24.7 µM) | NC[C@@H]1O[C@H](O[C@H]2[C@@H](OCCNC3C4CC5CC3CC(C4)C5O)[C@H](O[C@@H]3[C@@H](O)[C@H](N)C[C@H](N)[C@H]3O[C@H]3O[C@H](CO)[C@@H](O)[C@H](O)[C@H]3N)O[C@@H]2CO)[C@H](N)[C@@H](O)[C@@H]1O (stereo not given in full) |
| 2 µg/mL (≈ 2.72 µM) | 12 µg/mL (≈ 16.3 µM) | NC[C@@H]1O[C@H](O[C@H]2[C@@H](OCCNc3ccccn3)[C@H](O[C@@H]3[C@@H](O)[C@H](N)C[C@H](N)[C@H]3O[C@H]3O[C@H](CO)[C@@H](O)[C@H](O)[C@H]3N)O[C@@H]2CO)[C@H](N)[C@@H](O)[C@@H]1O |
| 1.25 µg/mL (≈ 1.58 µM) | > 10 µg/mL | NC[C@@H]1O[C@H](O[C@H]2[C@@H](OCCNC3CCCc4ccccc43)[C@H](O[C@@H]3[C@@H](O)[C@H](N)C[C@H](N)[C@H]3O[C@H]3O[C@H](CO)[C@@H](O)[C@H](O)[C@H]3N)O[C@@H]2CO)[C@H](N)[C@@H](O)[C@@H]1O (stereo not given in full) |
| 0.6 µg/mL (≈ 0.784 µM) | 6 µg/mL (≈ 7.84 µM) | NC[C@@H]1O[C@H](O[C@H]2[C@@H](OCCNCc3ccnc(N)c3)[C@H](O[C@@H]3[C@@H](O)[C@H](N)C[C@H](N)[C@H]3O[C@H]3O[C@H](CO)[C@@H](O)[C@H](O)[C@H]3N)O[C@@H]2CO)[C@H](N)[C@@H](O)[C@@H]1O |
| 2 µg/mL (≈ 3.04 µM) | 12 µg/mL (≈ 18.2 µM) | NCCO[C@H]1[C@H](O[C@@H]2[C@@H](O)[C@H](N)C[C@H](N)[C@H]2O[C@H]2O[C@H](CO)[C@@H](O)[C@H](O)[C@H]2N)O[C@H](CO)[C@H]1O[C@H]1O[C@@H](CN)[C@@H](O)[C@H](O)[C@H]1N |
| 0.6 µg/mL (≈ 0.808 µM) | 10 µg/mL (≈ 13.5 µM) | CC(C)(C)CCNCCO[C@H]1[C@H](O[C@@H]2[C@@H](O)[C@H](N)C[C@H](N)[C@H]2O[C@H]2O[C@H](CO)[C@@H](O)[C@H](O)[C@H]2N)O[C@H](CO)[C@H]1O[C@H]1O[C@@H](CN)[C@@H](O)[C@H](O)[C@H]1N |
